Drawing on ChEMBL document CHEMBL1149244, “Novel azido and isothiocyanato analogues of [3-(4-phenylalkylpiperazin-1-yl)propyl]bis(4-fluorophenyl)amines as potential irreversible ligands for the dopamine transporter” (J Med Chem, 2004), this text covers IC50 for eleven molecules.

This assay deals with Sodium-dependent dopamine transporter (Rattus norvegicus, UniProt P23977). The assay is described as follows: Displacement of [3H]WIN-35428 from DAT in Sprague-Dawley rat striatum. The method, boiled down:
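Male Sprague-Dawley rat striatal membranes (homogenized in ice-cold modified Krebs-HEPES, pH 7.4; washed by centrifugation), 2.5 mg original wet weight per tube, preincubated 5 min with or without test compound. Nonspecific binding defined with 0.1 mM cocaine. Filtration on BSA-presoaked GF/B filters, scintillation counting. Triplicates. IC50 and Hill coefficient reported.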

Sequence of Sodium-dependent dopamine transporter (P23977 whole entry): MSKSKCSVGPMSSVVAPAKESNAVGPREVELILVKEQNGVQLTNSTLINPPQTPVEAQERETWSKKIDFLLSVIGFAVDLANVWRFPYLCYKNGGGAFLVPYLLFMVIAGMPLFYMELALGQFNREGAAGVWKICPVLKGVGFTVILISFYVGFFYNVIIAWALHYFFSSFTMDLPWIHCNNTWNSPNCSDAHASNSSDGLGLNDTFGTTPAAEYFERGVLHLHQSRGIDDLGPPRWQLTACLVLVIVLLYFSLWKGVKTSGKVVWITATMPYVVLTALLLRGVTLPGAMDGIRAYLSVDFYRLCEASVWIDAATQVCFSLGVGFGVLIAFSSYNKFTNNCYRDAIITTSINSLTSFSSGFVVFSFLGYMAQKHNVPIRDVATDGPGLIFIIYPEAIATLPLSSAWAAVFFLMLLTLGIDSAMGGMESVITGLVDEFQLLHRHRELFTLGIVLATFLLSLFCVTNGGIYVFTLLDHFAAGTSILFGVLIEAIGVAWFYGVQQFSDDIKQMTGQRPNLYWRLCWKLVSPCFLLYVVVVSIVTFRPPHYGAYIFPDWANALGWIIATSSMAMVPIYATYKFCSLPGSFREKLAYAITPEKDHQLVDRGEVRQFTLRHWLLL

As to `Fc1ccc(N(CCCN2CCN(CCCc3ccc(N=C=S)cc3)CC2)c2ccc(F)cc2)cc1`, the IC50 amounted to 99.8 nM.
Molecule `[N-]=[N+]=Nc1ccc(CCN2CCN(CCOC(c3ccccc3)c3ccccc3)CC2)cc1I` displayed an IC50 of 5.61 nM.
For `Fc1ccc(N(CCCN2CCN(CCCc3ccccc3)CC2)c2ccc(F)cc2)cc1`, the IC50 was 19.5 nM.
To `[N-]=[N+]=Nc1ccc(CCCN2CCN(CCCN(c3ccc(F)cc3)c3ccc(F)cc3)CC2)cc1I` belongs 282 nM.
Molecule `Fc1ccc(N(CCCN2CCN(Cc3ccc(N=C=S)cc3)CC2)c2ccc(F)cc2)cc1` yielded an IC50 of 75.4 nM.
Under `Fc1ccc(N(CCCN2CCN(Cc3ccccc3)CC2)c2ccc(F)cc2)cc1` stands 29.7 nM; under `Fc1ccc(N(CCCN2CCN(CCc3ccc(N=C=S)cc3)CC2)c2ccc(F)cc2)cc1`, 68.3 nM.
`[N-]=[N+]=Nc1ccc(CN2CCN(CCCN(c3ccc(F)cc3)c3ccc(F)cc3)CC2)cc1I`: the IC50 turned out to be 242 nM.
As to `Fc1ccc(N(CCCN2CCN(CCc3ccc(N=C=S)c(I)c3)CC2)c2ccc(F)cc2)cc1`, the IC50 came out at 66 nM.
To `[N-]=[N+]=Nc1ccc(CCN2CCN(CCCN(c3ccc(F)cc3)c3ccc(F)cc3)CC2)cc1I` belongs 163 nM; to `Fc1ccc(N(CCCN2CCN(CCCc3ccc(N=C=S)c(I)c3)CC2)c2ccc(F)cc2)cc1`, 95.5 nM.

The term IC50 denotes the midpoint of a concentration-inhibition curve.
